Results reported in ChEMBL document CHEMBL4689842, “EUbOPEN Chemogenomics Library wave 1” (2021).

Assays:
U2OS = assay: Multiplex assay against U2OS; assay type: toxicity, cell-based; conditions: human
In short: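 Tubulin, mitochondrial-mass and membrane-permeability phenotypes are per cents of healthy-nucleus cells. Cells were gated by CellPathfinder machine learning into Hoechst high-intensity objects or normal cells, normal cells into healthy, pyknosed or fragmented nuclei, and pyknosed cells into mitotic or apoptotic. Before that, live cells stained at seeding with Hoechst33342, BioTracker Green Microtubule Cytoskeleton Dye, MitoTracker Red and Annexin V Alexa Fluor 680 were imaged on a CQ1 microscope at 37°C and 5% CO2 after compound addition.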

Fibroblast = assay: Incucyte cell viability with human fibroblast; assay type: toxicity, cell-based; conditions: 10 µM, compound concentration 10 uM; note: filed as whole numbers so only -1 and 0 and 1 occur
[1] = 12 h, 1 µM, compound concentration 1 uM, replicate 1
[2] = 12 h, 1 µM, compound concentration 1 uM, replicate 2
[3] = 12 h, 10 µM, compound concentration 10 uM, replicate 1
[4] = 12 h, 10 µM, compound concentration 10 uM, replicate 2
[5] = 24 h, 1 µM, compound concentration 1 uM, replicate 1
[6] = 24 h, 1 µM, compound concentration 1 uM, replicate 2
[7] = 24 h, 10 µM, compound concentration 10 uM, replicate 1
[8] = 24 h, 10 µM, compound concentration 10 uM, replicate 2
[9] = 48 h, 1 µM, compound concentration 1 uM, replicate 1
[10] = 48 h, 1 µM, compound concentration 1 uM, replicate 2
[11] = 48 h, 10 µM, compound concentration 10 uM, replicate 1
[12] = 48 h, 10 µM, compound concentration 10 uM, replicate 2

Question: What does the source list for Cc1c(P(=S)(c2ccccc2)c2ccccc2)n2ccccc2[n+]1C/C=C/c1ccccc1.[Br-]?
Answer: Population Apoptotic (%) (U2OS; [1]): 54%; Population Fragmented Nuclei (%) (U2OS; [1]): 21%; Population Healthy Nuclei (%) (U2OS; [1]): 69%; Population Hoechst High Intensity Objects (%) (U2OS; [1]): 5%; Population Membrane Permeable-Phenotype (%) (U2OS; [1]): 13%; Population Mitochondria Different-Phenotype (%) (U2OS; [1]): 35%; Population Mitotic Cells (%) (U2OS; [1]): 45%; Population Normal (%) (U2OS; [1]): 94%; Population Pyknosed Nuclei (%) (U2OS; [1]): 9%; Population Tubulin-Different-Phenotype (%) (U2OS; [1]): 26%; Total Cell Count (U2OS; [1]): 133; Population Apoptotic (%) (U2OS; [2]): 75%; Population Fragmented Nuclei (%) (U2OS; [2]): 50%; Population Healthy Nuclei (%) (U2OS; [2]): 45%; Population Hoechst High Intensity Objects (%) (U2OS; [2]): 22%; Population Membrane Permeable-Phenotype (%) (U2OS; [2]): 10%; Population Mitochondria Different-Phenotype (%) (U2OS; [2]): 50%; Population Mitotic Cells (%) (U2OS; [2]): 25%; Population Normal (%) (U2OS; [2]): 77%; Population Pyknosed Nuclei (%) (U2OS; [2]): 4%; Population Tubulin-Different-Phenotype (%) (U2OS; [2]): 31%; Total Cell Count (U2OS; [2]): 93; Population Apoptotic (%) (U2OS; [3]): 89%; Population Fragmented Nuclei (%) (U2OS; [3]): 28%; Population Healthy Nuclei (%) (U2OS; [3]): 9%; Population Hoechst High Intensity Objects (%) (U2OS; [3]): 21%; Population Membrane Permeable-Phenotype (%) (U2OS; [3]): 88%; Population Mitochondria Different-Phenotype (%) (U2OS; [3]): 100%; Population Mitotic Cells (%) (U2OS; [3]): 10%; Population Normal (%) (U2OS; [3]): 78%; Population Pyknosed Nuclei (%) (U2OS; [3]): 61%; Population Tubulin-Different-Phenotype (%) (U2OS; [3]): 100%; Total Cell Count (U2OS; [3]): 121; Population Apoptotic (%) (U2OS; [4]): 94%; Population Fragmented Nuclei (%) (U2OS; [4]): 21%; Population Healthy Nuclei (%) (U2OS; [4]): 10%; Population Hoechst High Intensity Objects (%) (U2OS; [4]): 8%; Population Membrane Permeable-Phenotype (%) (U2OS; [4]): 83%; Population Mitochondria Different-Phenotype (%) (U2OS; [4]): 83%; Population Mitotic Cells (%) (U2OS; [4]): 5%; Population Normal (%) (U2OS; [4]): 91%; Population Pyknosed Nuclei (%) (U2OS; [4]): 68%; Population Tubulin-Different-Phenotype (%) (U2OS; [4]): 83%; Total Cell Count (U2OS; [4]): 108; Population Apoptotic (%) (U2OS; [5]): 55%; Population Fragmented Nuclei (%) (U2OS; [5]): 12%; Population Healthy Nuclei (%) (U2OS; [5]): 73%; Population Hoechst High Intensity Objects (%) (U2OS; [5]): 5%; Population Membrane Permeable-Phenotype (%) (U2OS; [5]): 12%; Population Mitochondria Different-Phenotype (%) (U2OS; [5]): 18%; Population Mitotic Cells (%) (U2OS; [5]): 45%; Population Normal (%) (U2OS; [5]): 94%; Population Pyknosed Nuclei (%) (U2OS; [5]): 13%; Population Tubulin-Different-Phenotype (%) (U2OS; [5]): 12%; Total Cell Count (U2OS; [5]): 174; Population Apoptotic (%) (U2OS; [6]): 75%; Population Fragmented Nuclei (%) (U2OS; [6]): 55%; Population Healthy Nuclei (%) (U2OS; [6]): 40%; Population Hoechst High Intensity Objects (%) (U2OS; [6]): 33%; Population Membrane Permeable-Phenotype (%) (U2OS; [6]): 9%; Population Mitochondria Different-Phenotype (%) (U2OS; [6]): 31%; Population Mitotic Cells (%) (U2OS; [6]): 25%; Population Normal (%) (U2OS; [6]): 66%; Population Pyknosed Nuclei (%) (U2OS; [6]): 3%; Population Tubulin-Different-Phenotype (%) (U2OS; [6]): 15%; Total Cell Count (U2OS; [6]): 124; Population Fragmented Nuclei (%) (U2OS; [7]): 34%; Population Healthy Nuclei (%) (U2OS; [7]): 4%; Population Hoechst High Intensity Objects (%) (U2OS; [7]): 14%; Population Membrane Permeable-Phenotype (%) (U2OS; [7]): 75%; Population Mitochondria Different-Phenotype (%) (U2OS; [7]): 100%; Population Normal (%) (U2OS; [7]): 85%; Population Pyknosed Nuclei (%) (U2OS; [7]): 61%; Population Tubulin-Different-Phenotype (%) (U2OS; [7]): 100%; Total Cell Count (U2OS; [7]): 154; Population Apoptotic (%) (U2OS; [8]): 100%; Population Fragmented Nuclei (%) (U2OS; [8]): 23%; Population Healthy Nuclei (%) (U2OS; [8]): 38%; Population Hoechst High Intensity Objects (%) (U2OS; [8]): 26%; Population Membrane Permeable-Phenotype (%) (U2OS; [8]): 81%; Population Mitochondria Different-Phenotype (%) (U2OS; [8]): 81%; Population Mitotic Cells (%) (U2OS; [8]): 0%; Population Normal (%) (U2OS; [8]): 73%; Population Pyknosed Nuclei (%) (U2OS; [8]): 38%; Population Tubulin-Different-Phenotype (%) (U2OS; [8]): 81%; Total Cell Count (U2OS; [8]): 163; Population Fragmented Nuclei (%) (U2OS; [9]): 7%; Population Healthy Nuclei (%) (U2OS; [9]): 85%; Population Hoechst High Intensity Objects (%) (U2OS; [9]): 5%; Population Membrane Permeable-Phenotype (%) (U2OS; [9]): 3%; Population Mitochondria Different-Phenotype (%) (U2OS; [9]): 13%; Population Normal (%) (U2OS; [9]): 94%; Population Pyknosed Nuclei (%) (U2OS; [9]): 7%; Population Tubulin-Different-Phenotype (%) (U2OS; [9]): 11%; Total Cell Count (U2OS; [9]): 277; Population Apoptotic (%) (U2OS; [10]): 60%; Population Fragmented Nuclei (%) (U2OS; [10]): 42%; Population Healthy Nuclei (%) (U2OS; [10]): 49%; Population Hoechst High Intensity Objects (%) (U2OS; [10]): 25%; Population Membrane Permeable-Phenotype (%) (U2OS; [10]): 5%; Population Mitochondria Different-Phenotype (%) (U2OS; [10]): 21%; Population Mitotic Cells (%) (U2OS; [10]): 40%; Population Normal (%) (U2OS; [10]): 74%; Population Pyknosed Nuclei (%) (U2OS; [10]): 8%; Population Tubulin-Different-Phenotype (%) (U2OS; [10]): 8%; Total Cell Count (U2OS; [10]): 213; Population Fragmented Nuclei (%) (U2OS; [11]): 43%; Population Healthy Nuclei (%) (U2OS; [11]): 3%; Population Hoechst High Intensity Objects (%) (U2OS; [11]): 19%; Population Membrane Permeable-Phenotype (%) (U2OS; [11]): 66%; Population Mitochondria Different-Phenotype (%) (U2OS; [11]): 100%; Population Normal (%) (U2OS; [11]): 80%; Population Pyknosed Nuclei (%) (U2OS; [11]): 53%; Population Tubulin-Different-Phenotype (%) (U2OS; [11]): 100%; Total Cell Count (U2OS; [11]): 207; Population Apoptotic (%) (U2OS; [12]): 100%; Population Fragmented Nuclei (%) (U2OS; [12]): 75%; Population Healthy Nuclei (%) (U2OS; [12]): 18%; Population Hoechst High Intensity Objects (%) (U2OS; [12]): 21%; Population Membrane Permeable-Phenotype (%) (U2OS; [12]): 75%; Population Mitochondria Different-Phenotype (%) (U2OS; [12]): 75%; Population Mitotic Cells (%) (U2OS; [12]): 0%; Population Normal (%) (U2OS; [12]): 78%; Population Pyknosed Nuclei (%) (U2OS; [12]): 6%; Population Tubulin-Different-Phenotype (%) (U2OS; [12]): 75%; Total Cell Count (U2OS; [12]): 153; Growth Rate (Fibroblast; 0 h, replicate number 1, timepoint 0 hours): 0; Growth Rate (Fibroblast; 6 h, replicate number 1, timepoint 6 hours): 0; Growth Rate (Fibroblast; 12 h, replicate number 1, timepoint 12 hours): 0; Growth Rate (Fibroblast; 18 h, replicate number 1, timepoint 18 hours): 0; Growth Rate (Fibroblast; 24 h, replicate number 1, timepoint 24 hours): 0
